# Test results reported in ChEMBL document CHEMBL1122887, “Structure-activity studies on the N-terminal region of growth hormone releasing factor” (1985).
# Activity calls are given as the source filed them.
# Key:
# Rattus norvegicus [1] = assay: Effect on plasma growth hormone in anesthetized rat at a dose of 5 ug/100 g of body weight; type: functional
# How it was run: (§1)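 Male Charles River rats (175–350 g) anesthetized with sodium pentobarbital (6 mg/100 g body wt); 30 min later, 6–9 per group received a single subcutaneous 0.5-mL injection of saline, GRF(1-29)NH₂ reference, or one of two analogue doses. Jugular vein blood was drawn 15 min post-injection, and plasma GH was measured by radioimmunoassay, reported as ng/mL ± SE.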
# Rattus norvegicus [2] = assay: Effect on plasma growth hormone in anesthetized rat at a dose of 10 ug/100 g of body weight; type: functional; how it was run: as §1
# Rattus norvegicus [3] = assay: Percent growth hormone releasing activity in anesthetized rat relative to hpGRF (1-29)NH2; Not active; type: functional, organism-based
# How it was run: (§2)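 In pentobarbital-anesthetized male Charles River rats (6–9/group), two subcutaneous analogue doses and GRF(1-29)NH₂ reference doses were given. Plasma GH was measured by radioimmunoassay in jugular blood taken 15 min post-injection. Relative potency with 95% confidence limits came from a four-point assay design by Pugsley's method. Not active means no activity at the doses tested.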
# Rattus norvegicus [4] = assay: Percent growth hormone releasing activity in anesthetized rat relative to hpGRF (1-29)NH2; type: functional; how it was run: as §2
# Rattus norvegicus [5] = assay: Effect on plasma growth hormone in anesthetized rat at a dose of 4 ug/100 g of body weight; type: functional; how it was run: as §1
# Rattus norvegicus [6] = assay: Effect on plasma growth hormone in anesthetized rat at a dose of 20 ug/100 g of body weight; type: functional; how it was run: as §1
# Rattus norvegicus [7] = assay: Effect on plasma growth hormone in anesthetized rat at a dose of 25 ug/100 g of body weight; type: functional; how it was run: as §1
# Rattus norvegicus [8] = assay: Effect on plasma growth hormone in anesthetized rat at a dose of 125 ug/100 g of body weight; type: functional; how it was run: as §1
# Rattus norvegicus [9] = assay: Effect on plasma growth hormone in anesthetized rat at a dose of 50 ug/100 g of body weight; type: functional; how it was run: as §1
# Rattus norvegicus [10] = assay: Effect on plasma growth hormone in anesthetized rat at a dose of 0.62 ug/100 g of body weight; type: functional; how it was run: as §1
# Rattus norvegicus [11] = assay: Effect on plasma growth hormone in anesthetized rat at a dose of 0.25 ug/100 g of body weight; type: functional; how it was run: as §1
# Rattus norvegicus [12] = assay: Effect on plasma growth hormone in anesthetized rat at a dose of 3 ug/100 g of body weight; type: functional; how it was run: as §1
# Rattus norvegicus [13] = assay: Effect on plasma growth hormone in anesthetized rat at a dose of 1.2 ug/100 g of body weight; type: functional; how it was run: as §1
# Rattus norvegicus [14] = assay: Effect on plasma growth hormone in anesthetized rat at a dose of 32 ug/100 g of body weight; type: functional; how it was run: as §1
# Rattus norvegicus [15] = assay: Effect on plasma growth hormone in anesthetized rat at a dose of 16 ug/100 g of body weight; type: functional; how it was run: as §1
structure (smiles),measurement,setting,value
CC[C@H](C)[C@H](NC(=O)[C@H](C)NC(=O)[C@H](CC(=O)O)NC(=O)[C@@H](Cc1ccccc1)NC(=O)[C@H](Cc1ccc(O)cc1)NC(C)=O)C(=O)N[C@@H](Cc1ccccc1)C(=O)N[C@H](C(=O)N[C@@H](CC(N)=O)C(=O)N[C@@H](CO)C(=O)N[C@@H](Cc1ccc(O)cc1)C(=O)N[C@@H](CCCN=C(N)N)C(=O)N[C@@H](CCCCN)C(=O)N[C@H](C(=O)N[C@@H](CC(C)C)C(=O)NCC(=O)N[C@@H](CCC(N)=O)C(=O)N[C@@H](CC(C)C)C(=O)N[C@@H](CO)C(=O)N[C@@H](C)C(=O)N[C@@H](CCCN=C(N)N)C(=O)N[C@@H](CCCCN)C(=O)N[C@@H](CC(C)C)C(=O)N[C@@H](CC(C)C)C(=O)N[C@@H](CCC(N)=O)C(=O)N[C@@H](CC(=O)O)C(=O)N[C@H](C(=O)N[C@@H](CCSC)C(=O)N[C@@H](CO)C(=O)N[C@@H](CCCN=C(N)N)C(N)=O)[C@@H](C)CC)C(C)C)[C@@H](C)O,Activity,Rattus norvegicus [1],475 ng/mL
same,Activity,Rattus norvegicus [2],422 ng/mL
same,Activity,Rattus norvegicus [3],inactive
CC[C@H](C)[C@H](NC(=O)[C@H](C)NC(=O)[C@H](CC(=O)O)NC(=O)[C@H](C)NC(=O)[C@@H](N)Cc1ccc(O)cc1)C(=O)N[C@@H](Cc1ccccc1)C(=O)N[C@H](C(=O)N[C@H](CC(N)=O)C(=O)N[C@@H](CO)C(=O)N[C@@H](Cc1ccc(O)cc1)C(=O)N[C@@H](CCCN=C(N)N)C(=O)N[C@@H](CCCCN)C(=O)N[C@H](C(=O)N[C@@H](CC(C)C)C(=O)NCC(=O)N[C@@H](CCC(N)=O)C(=O)N[C@@H](CC(C)C)C(=O)N[C@@H](CO)C(=O)N[C@@H](C)C(=O)N[C@@H](CCCN=C(N)N)C(=O)N[C@@H](CCCCN)C(=O)N[C@@H](CC(C)C)C(=O)N[C@@H](CC(C)C)C(=O)N[C@@H](CCC(N)=O)C(=O)N[C@@H](CC(=O)O)C(=O)N[C@H](C(=O)N[C@@H](CCSC)C(=O)N[C@@H](CO)C(=O)N[C@@H](CCCN=C(N)N)C(N)=O)[C@@H](C)CC)C(C)C)[C@@H](C)O,Activity,Rattus norvegicus [4],221%
same,Activity,Rattus norvegicus [5],1296 ng/mL
same,Activity,Rattus norvegicus [2],2397 ng/mL
CC[C@H](C)[C@H](NC(=O)[C@H](C)NC(=O)[C@H](CC(=O)O)NC(=O)[C@H](C)NC(=O)[C@@H](N)Cc1ccc(O)cc1)C(=O)N[C@@H](Cc1ccccc1)C(=O)N[C@H](C(=O)N[C@@H](CC(N)=O)C(=O)N[C@@H](CO)C(=O)N[C@@H](Cc1ccc(O)cc1)C(=O)N[C@@H](CCCN=C(N)N)C(=O)N[C@@H](CCCCN)C(=O)N[C@H](C(=O)N[C@@H](CC(C)C)C(=O)NCC(=O)N[C@@H](CCC(N)=O)C(=O)N[C@@H](CC(C)C)C(=O)N[C@@H](CO)C(=O)N[C@@H](C)C(=O)N[C@@H](CCCN=C(N)N)C(=O)N[C@@H](CCCCN)C(=O)N[C@@H](CC(C)C)C(=O)N[C@@H](CC(C)C)C(=O)N[C@@H](CCC(N)=O)C(=O)N[C@@H](CC(=O)O)C(=O)N[C@H](C(=O)N[C@@H](CCSC)C(=O)N[C@@H](CO)C(=O)N[C@@H](CCCN=C(N)N)C(N)=O)[C@@H](C)CC)C(C)C)[C@@H](C)O,Activity,Rattus norvegicus [6],1781 ng/mL
CC[C@H](C)[C@H](NC(=O)[C@H](C)NC(=O)[C@H](CC(=O)O)NC(=O)[C@@H](C)NC(=O)[C@@H](Cc1ccc(O)cc1)NC(C)=O)C(=O)N[C@@H](Cc1ccccc1)C(=O)N[C@H](C(=O)N[C@@H](CC(N)=O)C(=O)N[C@@H](CO)C(=O)N[C@@H](Cc1ccc(O)cc1)C(=O)N[C@@H](CCCN=C(N)N)C(=O)N[C@@H](CCCCN)C(=O)N[C@H](C(=O)N[C@@H](CC(C)C)C(=O)NCC(=O)N[C@@H](CCC(N)=O)C(=O)N[C@@H](CC(C)C)C(=O)N[C@@H](CO)C(=O)N[C@@H](C)C(=O)N[C@@H](CCCN=C(N)N)C(=O)N[C@@H](CCCCN)C(=O)N[C@@H](CC(C)C)C(=O)N[C@@H](CC(C)C)C(=O)N[C@@H](CCC(N)=O)C(=O)N[C@@H](CC(=O)O)C(=O)N[C@H](C(=O)N[C@@H](CCSC)C(=O)N[C@@H](CO)C(=O)N[C@@H](CCCN=C(N)N)C(N)=O)[C@@H](C)CC)C(C)C)[C@@H](C)O (stereo in doubt; 4),Activity,Rattus norvegicus [7],2234 ng/mL
same,Activity,Rattus norvegicus [1],805 ng/mL
same,Activity,Rattus norvegicus [4],110%
CC[C@H](C)[C@H](NC(=O)[C@H](C)NC(=O)[C@H](CC(=O)O)NC(=O)[C@@H](C)NC(=O)[C@@H](Cc1ccc(O)cc1)NC(C)=O)C(=O)N[C@@H](Cc1ccccc1)C(=O)N[C@H](C(=O)N[C@@H](CC(N)=O)C(=O)N[C@@H](CO)C(=O)N[C@@H](Cc1ccc(O)cc1)C(=O)N[C@@H](CCCN=C(N)N)C(=O)N[C@@H](CCCCN)C(=O)N[C@H](C(=O)N[C@@H](CC(C)C)C(=O)NCC(=O)N[C@@H](CCC(N)=O)C(=O)N[C@@H](CC(C)C)C(=O)N[C@@H](CO)C(=O)N[C@@H](C)C(=O)N[C@@H](CCCN=C(N)N)C(=O)N[C@@H](CCCCN)C(=O)N[C@@H](CC(C)C)C(=O)N[C@@H](CC(C)C)C(=O)N[C@@H](CCC(N)=O)C(=O)N[C@@H](CC(=O)O)C(=O)N[C@H](C(=O)N[C@@H](CCSC)C(=O)N[C@@H](CO)C(=O)N[C@@H](CCCN=C(N)N)C(N)=O)[C@@H](C)CC)C(C)C)[C@@H](C)O (stereo in doubt; 5),Activity,Rattus norvegicus [8],670 ng/mL
same,Activity,Rattus norvegicus [9],435 ng/mL
same,Activity,Rattus norvegicus [4],<5%
CC[C@H](C)[C@H](NC(=O)[C@H](C)NC(=O)[C@H](CC(=O)O)NC(=O)[C@@H](C)NC(=O)[C@@H](Cc1ccc(O)cc1)NC(C)=O)C(=O)N[C@@H](Cc1ccccc1)C(=O)N[C@H](C(=O)N[C@@H](CC(N)=O)C(=O)N[C@@H](CO)C(=O)N[C@@H](Cc1ccc(O)cc1)C(=O)N[C@@H](CCCN=C(N)N)C(=O)N[C@@H](CCCCN)C(=O)N[C@H](C(=O)N[C@@H](CC(C)C)C(=O)NCC(=O)N[C@@H](CCC(N)=O)C(=O)N[C@@H](CC(C)C)C(=O)N[C@@H](CO)C(=O)N[C@@H](C)C(=O)N[C@@H](CCCN=C(N)N)C(=O)N[C@@H](CCCCN)C(=O)N[C@@H](CC(C)C)C(=O)N[C@@H](CC(C)C)C(=O)N[C@@H](CCC(N)=O)C(=O)N[C@@H](CC(=O)O)C(=O)N[C@H](C(=O)N[C@@H](CCSC)C(=O)N[C@@H](CO)C(=O)N[C@@H](CCCN=C(N)N)C(N)=O)[C@@H](C)CC)C(C)C)[C@@H](C)O (stereo in doubt; 7),Activity,Rattus norvegicus [7],328 ng/mL
same,Activity,Rattus norvegicus [1],213 ng/mL
CC[C@H](C)[C@H](NC(=O)[C@H](C)NC(=O)[C@H](CC(=O)O)NC(=O)[C@@H](C)NC(=O)[C@@H](Cc1ccc(O)cc1)NC(C)=O)C(=O)N[C@@H](Cc1ccccc1)C(=O)N[C@H](C(=O)N[C@@H](CC(N)=O)C(=O)N[C@@H](CO)C(=O)N[C@@H](Cc1ccc(O)cc1)C(=O)N[C@@H](CCCN=C(N)N)C(=O)N[C@@H](CCCCN)C(=O)N[C@H](C(=O)N[C@@H](CC(C)C)C(=O)NCC(=O)N[C@@H](CCC(N)=O)C(=O)N[C@@H](CC(C)C)C(=O)N[C@@H](CO)C(=O)N[C@@H](C)C(=O)N[C@@H](CCCN=C(N)N)C(=O)N[C@@H](CCCCN)C(=O)N[C@@H](CC(C)C)C(=O)N[C@@H](CC(C)C)C(=O)N[C@@H](CCC(N)=O)C(=O)N[C@@H](CC(=O)O)C(=O)N[C@H](C(=O)N[C@@H](CCSC)C(=O)N[C@@H](CO)C(=O)N[C@@H](CCCN=C(N)N)C(N)=O)[C@@H](C)CC)C(C)C)[C@@H](C)O (stereo in doubt; 12),Activity,Rattus norvegicus [10],2386 ng/mL
same,Activity,Rattus norvegicus [11],1235 ng/mL
same,Activity,Rattus norvegicus [4],3817%
CC[C@H](C)[C@H](NC(=O)[C@H](C)NC(=O)[C@H](CC(=O)O)NC(=O)[C@@H](C)NC(=O)[C@@H](Cc1ccc(O)cc1)NC(C)=O)C(=O)N[C@@H](Cc1ccccc1)C(=O)N[C@H](C(=O)N[C@@H](CC(N)=O)C(=O)N[C@@H](CO)C(=O)N[C@@H](Cc1ccc(O)cc1)C(=O)N[C@@H](CCCN=C(N)N)C(=O)N[C@@H](CCCCN)C(=O)N[C@H](C(=O)N[C@@H](CC(C)C)C(=O)NCC(=O)N[C@@H](CCC(N)=O)C(=O)N[C@@H](CC(C)C)C(=O)N[C@@H](CO)C(=O)N[C@@H](C)C(=O)N[C@@H](CCCN=C(N)N)C(=O)N[C@@H](CCCCN)C(=O)N[C@@H](CC(C)C)C(=O)N[C@@H](CC(C)C)C(=O)N[C@@H](CCC(N)=O)C(=O)N[C@@H](CC(=O)O)C(=O)N[C@H](C(=O)N[C@@H](CCSC)C(=O)N[C@@H](CO)C(=O)N[C@@H](CCCN=C(N)N)C(N)=O)[C@@H](C)CC)C(C)C)[C@@H](C)O (stereo in doubt; 13),Activity,Rattus norvegicus [12],3504 ng/mL
same,Activity,Rattus norvegicus [4],1297%
same,Activity,Rattus norvegicus [13],1329 ng/mL
CC[C@H](C)[C@H](NC(=O)[C@H](C)NC(=O)[C@H](CC(=O)O)NC(=O)[C@@H](C)NC(=O)[C@@H](Cc1ccc(O)cc1)NC(C)=O)C(=O)N[C@@H](Cc1ccccc1)C(=O)N[C@H](C(=O)N[C@@H](CC(N)=O)C(=O)N[C@@H](CO)C(=O)N[C@@H](Cc1ccc(O)cc1)C(=O)N[C@@H](CCCN=C(N)N)C(=O)N[C@@H](CCCCN)C(=O)N[C@H](C(=O)N[C@@H](CC(C)C)C(=O)NCC(=O)N[C@@H](CCC(N)=O)C(=O)N[C@@H](CC(C)C)C(=O)N[C@@H](CO)C(=O)N[C@@H](C)C(=O)N[C@@H](CCCN=C(N)N)C(=O)N[C@@H](CCCCN)C(=O)N[C@@H](CC(C)C)C(=O)N[C@@H](CC(C)C)C(=O)N[C@@H](CCC(N)=O)C(=O)N[C@@H](CC(=O)O)C(=O)N[C@H](C(=O)N[C@@H](CCSC)C(=O)N[C@@H](CO)C(=O)N[C@@H](CCCN=C(N)N)C(N)=O)[C@@H](C)CC)C(C)C)[C@@H](C)O (stereo in doubt; 19),Activity,Rattus norvegicus [14],2378 ng/mL
same,Activity,Rattus norvegicus [15],504 ng/mL
same,Activity,Rattus norvegicus [4],52%
